Measured values published in ChEMBL document CHEMBL1147854, “Synthesis and biological properties of 4-(3H)-quinazolone derivatives” (2007).
Calls of active or inactive are those of the source. The rule behind the calls is not given here.

Key:
[1] = test system: Aspergillus flavus; test: Antifungal activity against Aspergillus flavus at 10 ug/ml by agar plate method; type: functional
Method in brief: (§1)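 1 ml of test compound in DMSO (diluted to required level, filtered if turbid) mixed into 20–25 ml molten potato dextrose agar. After setting, plates were inoculated with fungal isolate and kept at 27 °C for seven days. Percent inhibition of fungal zone then recorded. Amphotericin control (7.5 mg/ml).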

[2] = test system: Aspergillus flavus; test: Antifungal activity against Aspergillus flavus at 100 ug/ml by agar plate method; type: functional; method in brief: as §1
[3] = test system: Staphylococcus aureus; test: Antibacterial activity against Staphylococcus aureus at 10 ug/ml after 24 hrs by disk diffusion method; type: functional; conditions: read-out: IZ
Method in brief: (§2)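 Disk diffusion on filter-paper discs impregnated with DMSO solutions of test compound; filtered if turbid. Inhibition zones around dried discs measured after 24 h. Triplicate samples. Tetracycline control (20 mg/ml).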

[4] = test system: Aspergillus niger; test: Antifungal activity against Aspergillus niger at 10 ug/ml by agar plate method; type: functional; method in brief: as §1
[5] = test system: Aspergillus niger; test: Antifungal activity against Aspergillus niger at 20 ug/ml by agar plate method; type: functional; method in brief: as §1
[6] = test system: Aspergillus niger; test: Antifungal activity against Aspergillus niger at 100 ug/ml by agar plate method; type: functional; method in brief: as §1
[7] = test system: Aspergillus flavus; test: Antifungal activity against Aspergillus flavus at 20 ug/ml by agar plate method; type: functional; method in brief: as §1
[8] = test system: MCF7; test: Cytotoxicity against human MCF7 cells by MTT assay; type: functional, cell-based
Method in brief: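 MCF-7 cells were kept at 37 °C, 5% CO2 in MEM with 10% FBS, then moved for four days to phenol red-free DMEM with 10% charcoal-stripped serum before testing. Cells were seeded at 1 × 10^4/well and exposed to compounds for 24, 48 and 72 h. MTT was added for 5 h at 37 °C, followed by DMSO solubilisation. Doxorubicin standard.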

[9] = test system: Aspergillus flavus; test: Antifungal activity against Aspergillus flavus at 50 ug/ml by agar plate method; type: functional; method in brief: as §1
[10] = test system: Klebsiella pneumoniae; test: Antibacterial activity against Klebsiella pneumoniae at 10 ug/ml after 24 hrs by disk diffusion method; type: functional; conditions: read-out: IZ; method in brief: as §2
[11] = test system: Aspergillus niger; test: Antifungal activity against Aspergillus niger at 50 ug/ml by agar plate method; type: functional; method in brief: as §1
[12] = test system: Pseudomonas aeruginosa; test: Antibacterial activity against Pseudomonas aeruginosa at 10 ug/ml after 24 hrs by disk diffusion method; type: functional; conditions: read-out: IZ; method in brief: as §2

| SMILES | inhibition at 10 µg/mL [1] | inhibition at 100 µg/mL [2] | zone of inhibition at 10 µg/mL [3] | inhibition at 10 µg/mL [4] | inhibition at 20 µg/mL [5] | inhibition at 100 µg/mL [6] | inhibition at 20 µg/mL [7] | Activity [8] | inhibition at 50 µg/mL [9] | zone of inhibition at 10 µg/mL [10] | inhibition at 50 µg/mL [11] | zone of inhibition at 10 µg/mL [12] |
| --- | --- | --- | --- | --- | --- | --- | --- | --- | --- | --- | --- | --- |
| O=C(NCc1nc2ccccc2c(=O)n1Nc1nc(-c2ccccc2)nc2ccccc12)c1ccccc1 | 60% | 86.7% | 10 mm | 50% | 60% | 90% | 66.6% | Active | 76.7% | 10 mm | 75% | 10 mm |
| O=c1c2ccccc2nc(-c2ccccc2)n1Nc1nc(-c2ccccc2)nc2ccccc12 | 76.7% | 96.7% | 6 mm | 30% | 40% | 75% | 83.3% | inactive | 93.3% | > 14 mm | 60% | 10 mm |
| O=C1c2ccccc2C(=O)N1Cc1nc2ccccc2c(=O)n1Nc1nc(-c2ccccc2)nc2ccccc12 | 83.3% | 96.7% | 6 mm | 25% | 70% | 85% | 86.7% | inactive | 86.7% | > 14 mm | 75% | > 14 mm |
| O=c1c2ccccc2nc(/C=C\c2ccccc2)n1Nc1nc(-c2ccccc2)nc2ccccc12 | 53.3% | 96.7% | > 14 mm | 60% | 70% | 95% | 80% | Active | 86.7% | 6 mm | 90% | 10 mm |
